SMILES strings stand for the structures. Where only a bound is given, the exact number is not on record here.

Series [1] deals with Liver. Description: Metabolic stability in Sprague-Dawley rat liver incubated for 1 hr followed by compound washout measured after 10 mins by 31P-NMR analysis. The series is classed as ADME, tissue-based.
A short description of series [2]: Drug uptake in Sprague-Dawley rat liver cytosol incubated for 1 hr followed by compound washout measured after 10 mins by 31P-NMR analysis. Type of series: ADME, tissue-based. In a few lines: (§1)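 Sprague−Dawley male rat livers (120−150 g) perfused via the portal vein, non-recirculating, at 37 °C with KH bicarbonate buffer (95% O2/5% CO2, pH 7.35) at 3 mL/min/g. After 30 min equilibration, 0.1 mM compound was given for 1 h, followed by a 10 min ice-cold KH washout. Liver homogenised in 0.25 M sucrose/10 mM HEPES pH 7.5; cytosol and mitochondria separated by differential centrifugation and levels reported as μmol/g. 3−9 experiments, mean ± SD.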

Series [3] can be described thus: Drug uptake in Sprague-Dawley rat liver mitochondria incubated for 1 hr followed by compound washout measured after 10 mins by 31P-NMR analysis. Type of series: ADME. In a few lines: as §1
For series [4], the system named is Liver. Description: Toxicity against Sprague-Dawley rat liver assessed as respiratory control ratio incubated for 1 hr followed by compound washout measured after 10 mins. Type of series: tissue-based. In a few lines:
(§2)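 Livers perfused at 37 °C with 0.1 mM compound for 1 h, then 10 min cold KH washout. Mitochondria isolated in ice-cold 0.3 M sucrose by differential centrifugation for membrane potential measurement. RCR was taken as respiration with 0.5 mM ADP divided by respiration after ADP phosphorylation ended, in KH2PO4/EDTA/MOPS/MgCl2 with glutamate 20 mM and malate 1 mM, pH 7.2, 37 °C. Mean ± SD.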

The test system of series [5] is Liver. Description: Toxicity against Sprague-Dawley rat liver assessed as mitochondrial membrane potential incubated for 1 hr followed by compound washout measured after 10 mins. The series is classed as tissue-based. In a few lines: as §2
The subject of series [6] is Liver. Description: Toxicity against Sprague-Dawley rat liver assessed as ATP content incubated for 1 hr followed by compound washout measured after 10 mins. Type of series: tissue-based. In a few lines:
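Rat livers perfused at 37 °C with KH buffer containing 0.1 mM compound for 1 h, then washed out for 10 min with cold KH. Organ freeze-clamped in liquid nitrogen and ATP measured enzymatically in perchloric extracts, given as μmol/g. Mean ± SD of 3−9 experiments.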

A short description of series [7]: Drug uptake in Sprague-Dawley rat liver mitochondria incubated for 1 hr followed by compound washout measured after 10 mins. The series is classed as ADME. In a few lines: as §1
Series [8] in a line: Drug uptake in Sprague-Dawley rat liver cytosol incubated for 1 hr followed by compound washout measured after 10 mins. The series is classed as ADME, tissue-based. In a few lines:
as §1

Series [9] is described as follows: (§3) Cytotoxicity against mouse 3T3 cells assessed as cell viability after 3 hrs by spectrophotometric analysis. Type of series: cell-based, NIH3T3. The conditions noted are these: 3T3 cells (NIH3T3), read-out: LD50. In a few lines:
(§4)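 Confluent 3T3 fibroblasts (DMEM, 10% FCS, 37 °C, 5% CO2) were switched to phenol red-free DMEM with 1% glucose and exposed 3 h to compound at 0.01−5 mM final (0.1% DMSO). Cells were then given neutral red (50 μg/mL, 2% FCS MEM) for 2 h and read at 540 nm. LD50 and LD10 were taken from dose−response curves over 3−6 experiments.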

The test system of series [10] is NIH3T3. The description is as §3. The series is classed as cell-based. As to conditions: nih3t3, 3 h; call rule not given here. In a few lines: as §4
In series [11] the test system is NIH3T3. The series can be described thus: Cytotoxicity against mouse 3T3 cells assessed as LDH release per mg of protein at LD10 concentration after 1 hr by spectrophotometric analysis. The conditions noted are these: nih3t3, 1 h. Type of series: cell-based. In a few lines: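 LDH released into the supernatant was measured after 1 h with a kit and expressed per mg protein. Total LDH was obtained from a Triton X-100 (1%) lysis control. Means of 3−6 independent experiments.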
On the technique in general: LDH leaks from cells whose membrane has failed.

A short description of series [12]: Toxicity against Chlamydomonas reinhardtii D66 assessed as loss of respiratory activity after 1 hr. The conditions noted are these: Chlamydomonas reinhardtii D66 cells, read-out: LD50. In a few lines: (§5)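 Cell wall-less C. reinhardtii D66 grown in Tris acetate phosphate medium to 1−5 × 10^6 cells/mL at 25 °C. Exposed 1 h at 25 °C to 0.01−1 mM compound (DMSO ≤0.1%), under saturating light for photosynthesis or in the dark for respiration. NaHCO3 added (1 mM), then O2 measured by Clark electrode against DMSO control. LD50 is the concentration giving 50% activity loss.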

Series [13] can be described thus: Dissociation constant, pKa of the compound in Krebs-Henseleit buffer. The series is classed as physicochemical. In a few lines:
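31P NMR titration at 25 °C in Krebs−Henseleit buffer, with shifts referenced to external phosphoric acid and a D2O capillary as lock. Diethoxyphosphoryl shift plotted against pH (range 1.5−12) and fitted to the Henderson−Hasselbalch equation by nonlinear regression. Three independent titrations per compound, mean ± SEM.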

A short description of series [14]: Toxicity against Chlamydomonas reinhardtii D66 assessed as loss of photosynthetic activity after 1 hr. The conditions noted are these: Chlamydomonas reinhardtii D66 cells, read-out: LD50. In a few lines:
as §5

The term pKa denotes the pH at which an ionisable group is half protonated. Consider `CCOP(=O)(OCC)C(C)(C)NCCCCCCCC[P+](c1ccccc1)(c1ccccc1)c1ccccc1.[Br-]`, for which the Stability result in series [1] is “Stable”. Moreover, the Drug uptake result in series [2] was “Active”; in [3], “Active”; in series [7] it was 1.32 µmol/g; in [8], 0.64 µmol/g. In series [4], the Ratio is recorded as 5.2. The values for the Activity in series [5], in [6] and in series [11] were 171.9 mV, 2.08 µmol/g and 17.7 IU, respectively. Further, the CC50 at 3 h in series [9] is 300 µM. Also, the LD10 in [10] is 0.15 mM. Besides, the figures for the LC50 at 1 h in [12] and in series [14] were 75 µM and 100 µM, respectively. This molecule also came in with a pKa in [13] of 6.94.
Take `CCOP(=O)(OCC)C(NCCCCCC[P+](c1ccccc1)(c1ccccc1)c1ccccc1)C(C)C.[Br-]` (racemic): the CC50 at 3 h in series [9] was 500 µM. In [10], the LD10 amounted to 0.2 mM. In addition, the Activity in series [11] was determined as 15.9 IU. Also, the LC50 at 1 h in series [12] and in [14] was 130 µM in each case. Besides, in series [13], the pKa was 5.99.
On to `CCOP(=O)(OCC)C(C)(C)NCCCCCC[P+](c1ccccc1)(c1ccccc1)c1ccccc1.[Br-]`, for which the Ratio in [4] stood at 5.7. Besides, the Activity in series [5] amounted to 174.2 mV; in series [6], 2.29 µmol/g; in series [11], 14.9 IU. In addition, the Drug uptake in series [7] turned out to be 1.55 µmol/g; in series [8] it was 0.93 µmol/g. For the same molecule, in series [9], the CC50 at 3 h was found to be 600 µM. In series [10], the LD10 turned out to be 0.2 mM. The results for the LC50 at 1 h in series [12] and in series [14] were 100 µM and 250 µM, respectively. Besides, in series [13], the pKa came to 6.53.
With `CCOP(=O)(OCC)C(C)(C)NCCCCCCCCCCCC[P+](c1ccccc1)(c1ccccc1)c1ccccc1.[Br-]`, the CC50 at 3 h in series [9] turned out to be 100 µM. Besides, the LD10 in series [10] was determined as 0.05 mM. The Activity in [11] is 44.7 IU. The LC50 at 1 h in series [12] and in [14] was < 25 µM throughout. This molecule also had a pKa in series [13] of 6.85.
Consider `CCOP(=O)(OCC)C(NCCCCCC[P+](c1ccccc1)(c1ccccc1)c1ccccc1)C(C)(C)C.[Br-]` (racemic), for which the CC50 at 3 h in series [9] amounted to 300 µM. Besides, the LD10 in series [10] amounted to 0.2 mM. Besides, in series [11], the Activity stood at 16.7 IU. The pKa in series [13] turned out to be 5.63.
Regarding `CCOP(=O)(OCC)C1(C)CCCN1` (stereo not drawn), the LD10 in series [10] is 78 mM. In addition, in [11], the Activity came out at 13.1 IU. The LC50 at 1 h in series [12] and in series [14] was > 1000 µM in each case. This molecule also yielded a pKa in series [13] of 7.01.
With `CC(C)(C)/[N+]([O-])=C/c1ccccc1`, in series [4], the Ratio is 5.5. In addition, the Activity worked out at 178.9 mV in series [5], 2.11 µmol/g in [6] and 14.2 IU in series [11]. The figures for the Drug uptake in series [7] and in series [8] were < 0.05 µmol/g and 0.88 µmol/g, respectively. Besides, the CC50 at 3 h in [9] stood at 7200 µM. The LD10 in [10] was determined as 4.1 mM. Also, the LC50 at 1 h in [12] and in series [14] was > 500 µM in each case.
On to `CCOP(=O)(OCC)C(NCCCCCCCC[P+](c1ccccc1)(c1ccccc1)c1ccccc1)C(C)C.[Br-]` (racemic), for which the CC50 at 3 h in series [9] worked out at 300 µM. Besides, the LD10 in series [10] is reported as 0.05 mM. In addition, the Activity in series [11] was found to be 49.4 IU. Also, the LC50 at 1 h in [12] and in [14] was 25 µM in each case. In series [13], this molecule returned a pKa of 6.23.
As to `CCCNC(C)(C)P(=O)(OCC)OCC`, in series [4], the Ratio was found to be 5.9. For the same molecule, the Activity was determined as 181.3 mV in series [5], 2.33 µmol/g in series [6] and 11.9 IU in [11]. Further, the Drug uptake is < 0.05 µmol/g in series [7] and 0.56 µmol/g in [8]. In [10], the LD10 was 76 mM. The molecule further displayed a pKa in series [13] of 6.99.
For `CCOP(=O)(OCC)C(C)(C)NCCCC[P+](c1ccccc1)(c1ccccc1)c1ccccc1.[Br-]`, in series [9], the CC50 at 3 h came out at 700 µM. For the same molecule, the LD10 in series [10] was determined as 0.4 mM. In [11], the Activity is 10.2 IU. Moreover, the LC50 at 1 h in [12] stood at 400 µM; in series [14] it was 500 µM. Besides, the pKa in series [13] came to 5.9.
Turning to `CC(C)(C)/[N+]([O-])=C/c1ccc(OCCCC[P+](c2ccccc2)(c2ccccc2)c2ccccc2)cc1.[Br-]`, the Stability result in series [1] was “Stable”. For the same molecule, the Drug uptake entry in series [2] was “Not Active”; in [3], “Active”; in series [7], 1.95 µmol/g; in [8] it was 0.12 µmol/g. In addition, the Ratio in [4] is listed as 4.7. Besides, the figures for the Activity in series [5], in series [6] and in [11] were 170.7 mV, 1.95 µmol/g and 49.7 IU, respectively. Moreover, the CC50 at 3 h in [9] worked out at 200 µM. Also, the LD10 in [10] turned out to be 0.05 mM. Besides, the figures for the LC50 at 1 h in series [12] and in series [14] were 50 µM and 100 µM, respectively.
Turning to `CCOP(=O)(OCC)C(NCCCC[P+](c1ccccc1)(c1ccccc1)c1ccccc1)C(C)C.[Br-]` (racemic), in series [9], the CC50 at 3 h was found to be 600 µM. The LD10 in series [10] is 0.3 mM. The Activity in [11] was found to be 10.7 IU. For the same molecule, the figures for the LC50 at 1 h in [12] and in series [14] were 150 µM and 250 µM, respectively. Moreover, the pKa in series [13] was determined as 5.47.
Turning to `CCOP(=O)(OCC)C(C)(N)CCC[P+](c1ccccc1)(c1ccccc1)c1ccccc1` (racemic), the pKa in [13] turned out to be 5.13.
On to `CCOP(=O)(OCC)C(C)(CCC[P+](c1ccccc1)(c1ccccc1)c1ccccc1)NCC(C)C.[Br-]` (racemic), for which the CC50 at 3 h in [9] was found to be 700 µM. The LD10 in series [10] is given as 0.5 mM. Further, the Activity in series [11] amounted to 12.9 IU. Moreover, the LC50 at 1 h in series [12] and in series [14] was 300 µM each time. Besides, in series [13], the pKa came out at 5.39.
For `CCOP(=O)(OCC)C(NCCCCCCCCCCCC[P+](c1ccccc1)(c1ccccc1)c1ccccc1)C(C)C.[Br-]` (racemic), the CC50 at 3 h in series [9] was found to be 20 µM. For the same molecule, the LD10 in series [10] is reported as 0.01 mM. Further, the Activity in [11] is 52.7 IU. For the same molecule, the LC50 at 1 h in series [12] and in series [14] was < 10 µM throughout. Further, in series [13], the pKa was 6.38.

For the origin of these results see ChEMBL document CHEMBL2321775, “Synthesis and biological characterization of new aminophosphonates for mitochondrial pH determination by (31)P NMR spectroscopy” (J Med Chem, 2013).
